Screens: PubChem, several laboratories
Shown are actives, neighbours in structure and some others; about 1.4% of the full set was active somewhere.
Tb MetRS inh: T. brucei MetRS inhibitors, primary screen, biochemical, luminescence; methionyl-tRNA synthetase (Trypanosoma brucei brucei); purified T. brucei MetRS, ATP depletion, Kinase-Glo luminescence; inhibition, % at 11.9 µM; 0.4% of 360,000 active; AID 624268, 2012;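 active = inhibition above a per-plate cutoff of the control wells' mean inhibition plus 3 SD, cut at about 5.5% in these data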;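 also: 0% = DMSO wells median and 100% = median of wells with control inhibitor compound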
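Measured by: Kinase-Glo luciferase luminescence reporting remaining unconsumed ATP. Material: purified T. brucei MetRS enzyme. Doses: 11.9 µM compound single dose, 0.9% DMSO. Medium: HEPES buffer containing pyrophosphatase, BSA, spermine, DTT. Times: 15 min preincubation, 2 h reaction, all 25 °C. Reagent: methionine, ATP and bulk E. coli tRNA.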
Yeast superoxide: reduction of superoxide in aged yeast, primary screen, HTS. S. cerevisiae aged cells, superoxide DHE fluorescence; hits give low values. superoxide response (% of plate mean), % at 10 µM. 0.18% of 330,000 active. AID 2690, 2010;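 active = superoxide response under a set limit, about three screen SD below normal, cut at about 65% in these data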;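 also: yeast aged for seven days with compound at 30 °C before DHE staining; 100% = average MFI of all compound-treated wells on the plate with controls excluded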
HDAC3 inh: HDAC3 deacetylase inhibitors, primary screen, biochemical, fluorescence, cell-free homogeneous; inhibition, % at 8.3 µM; Histone deacetylase 3 (Homo sapiens), O15379; 0.15% of 320,000 active; AID 2718, 2010; recombinant HDAC3, fluorogenic peptide/trypsin coupled; in the data active = inhibition above about 26%, passing the limit was not always enough
Target sequence (O15379 whole entry, looked up): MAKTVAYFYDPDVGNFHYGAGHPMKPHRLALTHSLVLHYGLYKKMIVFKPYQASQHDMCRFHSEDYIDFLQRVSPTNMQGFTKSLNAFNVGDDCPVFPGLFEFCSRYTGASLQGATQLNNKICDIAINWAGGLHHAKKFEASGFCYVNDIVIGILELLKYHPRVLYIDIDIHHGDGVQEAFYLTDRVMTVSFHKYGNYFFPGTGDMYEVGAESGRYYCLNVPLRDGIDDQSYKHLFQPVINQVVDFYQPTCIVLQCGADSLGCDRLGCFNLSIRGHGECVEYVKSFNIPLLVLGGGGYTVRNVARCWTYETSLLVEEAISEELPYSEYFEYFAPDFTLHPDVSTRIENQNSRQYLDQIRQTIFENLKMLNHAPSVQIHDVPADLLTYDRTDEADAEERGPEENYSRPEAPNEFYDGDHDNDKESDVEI
IDE inh: human IDE inhibitors in live cells, primary screen, fluorescence polarization, HEK cells, FAbetaB substrate; 0.41% of 320,000 active; Insulin-degrading enzyme (Homo sapiens), P14735; inhibition, % at 5.59 µM; FAbetaB cleavage;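 active = percent inhibition above the average of all tested compounds plus 3 SD, set per screening campaign, cut at about 16% in these data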;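 also: IDE supplied by intact live HEK cells; FP after avidin binding of uncleaved biotin substrate so inhibition keeps polarization high; 0% = DMSO wells and 100% = 60 µM reference IDE inhibitor Ii1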
Efflux pump inh: inhibitors of Candida efflux pumps in yeast, primary screen, S. cerevisiae, Nile Red, multiplex | S. cerevisiae Candida pump triplex | inhibition, % at 10 µM | 0.44% of 330,000 active;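 active = plate passing quality check with inhibition over a set limit, or well fluorescence over plate mean plus 4 SD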;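 also: Nile Red retained in pooled yeast measured as flow cytometry median fluorescence; 0% = buffer negative control and 100% = Enniatin B positive control; higher means more Nile Red kept so more efflux inhibition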
IDE cell activ: human IDE activators in live cells, primary screen, fluorescence polarization, HEK cells, FAbeta-B substrate | AID 493087, 2011 | Insulin-degrading enzyme (Homo sapiens), P14735 | FAbeta-B cleavage; 0% vehicle, 100% cell-free pure enzyme wells | 0.073% of 340,000 active | activation, % at 5.96 µM;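 active = activation above the mean of all tested compounds plus 3 SD, set per screening campaign, cut at about 17% in these data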
TbMetRS confirm: T. brucei MetRS inhibitors, confirmation, biochemical, luminescence | inhibition, % at 11.9 µM | shares compounds with Tb MetRS inh | 93% of 1,400 active | AID 624412, 2012 | T. brucei MetRS enzyme, luminescence (ATP depletion); in the data active = inhibition above about 7%
Jurkat tox: Jurkat T cell cytotoxicity, cytotoxicity control for T. brucei MetRS inhibitor project, luminescence, high throughput. inhibition, % at 8.3 µM. Jurkat cells viability, ATP luminescence. 12% of 1,400 active. shares compounds with Tb MetRS inh; in the data active = inhibition above about 15%;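 also: 0% = vehicle and 100% = reference inhibitor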
TbMetRS FP orth: T. brucei MetRS inhibitors, orthogonal assay for T. brucei MetRS inhibitor project, biochemical, fluorescence polarization. shares compounds with Tb MetRS inh. 44% of 1,400 active. inhibition, % at 11.9 µM. purified T. brucei MetRS; in the data active = inhibition above about 17%;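 also: 0% = vehicle wells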
Starred values were filed as active, the others as inactive.

Results for Cc1sc(-c2ccccn2)nc1OC(=O)c1ccc(Cl)c(Cl)c1 ?
Tb MetRS inh: 14*; Yeast superoxide: 101; HDAC3 inh: -2; IDE inh: -5; Efflux pump inh: 0; IDE cell activ: 4; TbMetRS confirm: 3; Jurkat tox: 2; TbMetRS FP orth: 0

What do the screens show for `CC(C)Cc1nnc(NC(=O)C2CCCC2)s1`?
Tb MetRS inh: -1; Yeast superoxide: 91; HDAC3 inh: -1; IDE inh: 3; Efflux pump inh: 0; IDE cell activ: 6

Results for CCCc1c(-c2ccc(F)cc2F)ncn1Cc1ccccc1OC ?
Tb MetRS inh: -1

How did O=c1c2c([nH]c3ccc(Br)cc13)CCCC2 do in these assays?
Tb MetRS inh: 14*; Yeast superoxide: 89; HDAC3 inh: -3; IDE inh: 2; Efflux pump inh: 0; IDE cell activ: 5; TbMetRS confirm: 27*; Jurkat tox: 5; TbMetRS FP orth: 14

What do the screens show for `O=C1COc2ccc(C(=O)CSc3nnc(NCc4ccccc4)s3)cc2N1`?
Tb MetRS inh: 8.7*; Yeast superoxide: 96; HDAC3 inh: 9; IDE inh: -6; Efflux pump inh: 0; IDE cell activ: 3; TbMetRS confirm: 13*; Jurkat tox: 2; TbMetRS FP orth: 14

What do the screens show for `COCc1cc(=O)n2[nH]c(-c3cccs3)cc2n1`?
Tb MetRS inh: 0; Yeast superoxide: 93; HDAC3 inh: -6; IDE inh: 3; Efflux pump inh: 0; IDE cell activ: 4

What do the screens show for `O=C(CN1CCSC1=NCc1ccccc1)c1ccc(Cl)cc1`?
Tb MetRS inh: 19*; Yeast superoxide: 91; HDAC3 inh: 4; IDE inh: 2; Efflux pump inh: 0; IDE cell activ: 3; TbMetRS confirm: 43*; Jurkat tox: 12; TbMetRS FP orth: 18*

Results for CC[C@]12c3[nH]c4cc(CCC(=O)N(C)C)ccc4c3CCN1C(=O)[C@@H](CC(=O)NCc1cccc(C(F)(F)F)c1)C[C@@H]2C(=O)N1CCN(C(=O)C2CC2)CC1 ?
Tb MetRS inh: -1; Yeast superoxide: 112; Efflux pump inh: 0; IDE cell activ: 2

Results for CSCC[C@H](NC(=O)c1ccc(Cl)c([N+](=O)[O-])c1)c1nc2ccccc2[nH]1 ?
Tb MetRS inh: 56*; Yeast superoxide: 95; HDAC3 inh: 6; IDE inh: 4; Efflux pump inh: 0; IDE cell activ: 3; TbMetRS confirm: 73*; Jurkat tox: 9; TbMetRS FP orth: 43*

Results for COc1cc2ncnc(NCc3ccc(F)cc3)c2cc1OC ?
Tb MetRS inh: 1; Yeast superoxide: 90; HDAC3 inh: 3; IDE inh: 8; Efflux pump inh: 0; IDE cell activ: -8

Results for CC(/C=C/c1ccccc1)=N\Nc1nc2c(c(=O)[nH]c(=O)n2C)n1CCO ?
Yeast superoxide: 92; HDAC3 inh: 8; IDE inh: 3; Efflux pump inh: 0

Results for O=C(NC(Cc1ccccc1)c1nc2ccccc2[nH]1)c1ccc(Cl)c([N+](=O)[O-])c1 (stereo unspecified) ?
Tb MetRS inh: 20*; Yeast superoxide: 94; HDAC3 inh: -3; IDE inh: -5; Efflux pump inh: 0; IDE cell activ: 6; TbMetRS confirm: 26*; Jurkat tox: 11; TbMetRS FP orth: 12

Results for Cc1ccc(NC(=O)CNc2cc(S(=O)(=O)N3CCOCC3)ccc2NCC2CCCO2)cc1F (stereo unspecified) ?
Tb MetRS inh: 15*; Yeast superoxide: 108; HDAC3 inh: 4; IDE inh: 5; Efflux pump inh: -2; IDE cell activ: -2; TbMetRS confirm: 21*; Jurkat tox: -3; TbMetRS FP orth: 10

Results for CCCCNC(=O)C1(C)CCC(=O)N1C1CC1 (stereo unspecified) ?
Tb MetRS inh: -1

What do the screens show for `COc1ccc(NC(=O)CCNS(=O)(=O)c2cc(Br)cnc2N)cc1OC`?
Tb MetRS inh: 0; Yeast superoxide: 106; HDAC3 inh: -8; IDE inh: 4; Efflux pump inh: 0; IDE cell activ: 7

Results for Brc1cnc2nc(SCc3nc4ccccc4[nH]3)[nH]c2c1 ?
Tb MetRS inh: 57*; Yeast superoxide: 96; HDAC3 inh: 9; IDE inh: 3; Efflux pump inh: 0; TbMetRS confirm: 85*; Jurkat tox: -2; TbMetRS FP orth: 65*

How did O=C(Nc1cccc2ncccc12)c1ccc(Br)c([N+](=O)[O-])c1 do in these assays?
Tb MetRS inh: 31*; Yeast superoxide: 115; HDAC3 inh: 0; IDE inh: 3; Efflux pump inh: 0; IDE cell activ: -2; TbMetRS confirm: 56*; Jurkat tox: 22*; TbMetRS FP orth: 35*

Results for O=C(Nc1ccc(Cl)cc1)Nc1ccccc1C(=O)NCc1ccco1 ?
Tb MetRS inh: 14*; Yeast superoxide: 84; HDAC3 inh: 9; IDE inh: 2; Efflux pump inh: 0; IDE cell activ: 2; TbMetRS confirm: 20*; Jurkat tox: 2; TbMetRS FP orth: 14

What do the screens show for `O=C(CSc1nc2ccccc2[nH]1)Nc1nc(-c2ccc(Br)cc2)cs1`?
Tb MetRS inh: 20*; Yeast superoxide: 107; HDAC3 inh: 0; IDE inh: 1; Efflux pump inh: 0; IDE cell activ: -6; TbMetRS confirm: 36*; Jurkat tox: 9; TbMetRS FP orth: 71*

What do the screens show for `Cc1ccc(S(=O)(=O)c2nc(-c3ccco3)oc2SC(C)C)cc1`?
Tb MetRS inh: -1; Yeast superoxide: 111; HDAC3 inh: 4; IDE inh: -2; Efflux pump inh: 0; IDE cell activ: -3
